RAM network inh – inhibitors of the yeast RAM network; S. cerevisiae dse1pr::URA3 reporter, 5-FOA growth OD615, 2 d; analog-sensitive cbk1-as2 kinase mutant strain; 1.8% of 190,000 active; inhibition, % at 50 µM;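 active = inhibition above a set limit, 3 SD over mean compound inhibition, cut at about 8.4% in these data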;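 note: 0% = DMSO-only wells with no growth and 100% = 10 µM 1-NA-PP1 full growth; inhibition rescues growth on 5-FOA so higher OD means more RAM inhibition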
WT yeast gro inh – growth inhibition of WT yeast, mitochondrial fusion screen | mitochondrial fusion phenotypic screen, WT strain | inhibition, % at 10 µM | 2.1% of 190,000 active | AID 1362; in the data active = inhibition above about 58%; tested in S. cerevisiae
Yeast growth inh – chemicals that inhibit yeast BB579 growth in restrictive medium (lifespan-shortening candidates); inhibition, % at 10 µM; S. cerevisiae BB579 growth, OD615, 48 h; 0.51% of 140,000 active;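 active = inhibition above a set limit, 3 SD over the mean compound inhibition, cut at about 44% in these data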
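System: Saccharomyces cerevisiae DeaD strain BB579, replicative lifespan model yeast. Buffer or medium: restrictive glucose-based CSMM-D medium. Doses: one dose, 10 µM compound with 0.25% DMSO. Timing: 4 h preincubation and 48 h exposure at 30 °C. Detection: turbidity as optical density at 615 nm. Benchmarks: amphotericin B 10 µg/mL, positive.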
Yeast life ext – extends the lifespan of yeast; S. cerevisiae growth with nicotinamide, OD615; deaD strain in restrictive glucose medium; inhibition of the nicotinamide effect, % at 10 µM; 0.68% of 130,000 active; AID 775;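 active = inhibition above a set limit, placed 3 SD over the median of all compounds, cut at about 26% in these data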;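 note: 0% = nicotinamide-treated wells and 100% = cells grown without nicotinamide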
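Material: Modified budding yeast, DeaD strain | Medium: Restrictive glucose medium | Probe or stimulus: 1.5 mM nicotinamide | Dosing: Single dose 10 µM compound, 0.25% DMSO | Times: 48 h at 30 °C | Technique: OD615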
Cl transport mod – modulates chloride dependent transport by human KCC2; Q9H2X9; KCC2 cells, thallium flux FluoZin-2 fluorescence; B-score of Tl+ flux slope (higher = more flux/activation; lower = inhibition) at 10 µM; 2.2% of 190,000 active; AID 1456;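 active = thallium flux slope and its plate-corrected score both differing from the plate sample mean at a set confidence after two filtering rounds, in either direction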;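 note: slope of fluorescence scaled to starting intensity during 10 to 20 s after thallium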
KCC2 secondary – confirmation of human KCC2 transport modulators | normalised thallium flux (F/F0 slope) at 10 µM | shares compounds with Cl transport mod | HEK293-KCC2, thallium flux, FluoZin2 fluorescence; hits give high values | 15% of 3,700 active;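 active = thallium flux slope above the same plate's solvent-only control mean plus 3 SD; inconclusive = the two replicate wells disagree; inactive = no significant difference from solvent-only control wells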
KCC2 bumet counter – bumetanide-insensitive thallium flux in KCC2 cells with ouabain, counter-screen; shares compounds with Cl transport mod; HEK293-KCC2 + bumetanide/ouabain, thallium flux FluoZin2; hits give high values; normalized thallium flux at 10 µM; 49% of 3,700 active; AID 1714;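 active = thallium entry rate above the same plate's blocked-transporter control wells by more than 3 SD; inconclusive = the two repeat wells disagree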;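 note: raw slope of fluorescence over initial fluorescence between 10 and 20 s after thallium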
KCC2 sec2 – KCC2 (human) modulation, second secondary assay. normalized thallium flux at 10 µM. 23% of 3,700 active. shares compounds with Cl transport mod. HEK293-KCC2, thallium flux FluoZin2 fluorescence; actives lie on both sides; F/F0 rise rate, 10–20 s post-thallium;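 active = thallium flux slope more than 3 SD above or below the plate's solvent-only control mean, mostly below; inconclusive = the two repeat wells disagreed; inactive = no significant shift from solvent-only controls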;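 note: raw slope with 0.1% DMSO as baseline and bumetanide as block control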
HEK293 Tl flux – counter-screen for KCC2 modulators: effect in parental HEK293 cells; shares compounds with Cl transport mod; thallium flux FluoZin2, ouabain; baseline-ratio fluorescence slope, 10–20 s after thallium; thallium flux rate (normalised fluorescence) at 10 µM; 46% of 3,700 active; AID 1716;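 active = thallium flux rate significantly above the same plate's solvent-only control wells, beyond their mean plus 3 SD; inconclusive = the two replicate wells gave conflicting results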
KCC2 retest ouab – KCC2 (human) modulation, ouabain retest. AID 1717. raw Tl+ flux slope (below DMSO = inhibition, above = activation) at 10 µM. shares compounds with Cl transport mod. HEK293-KCC2, thallium flux FluoZin2 fluorescence; bidirectional: low = inhibitor, high = activator. 48% of 3,700 active;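 active = thallium flux slope beyond 3 SD from same-plate DMSO control mean in most replicates, usually higher, sometimes lower; inconclusive = repeat tests gave conflicting results; inactive = no significant difference from controls in most replicates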;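 note: slope of initial-normalized fluorescence between seconds 10 and 20 after thallium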
HEK293 Tl flux2 – parental HEK flux effect, counter-screen 2; shares compounds with Cl transport mod; HEK293 parental, thallium flux FluoZin-2 fluorescence slope; thallium flux slope at 10 µM; 33% of 3,700 active; AID 1718;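 active = thallium flux slope above the same plate's solvent-control mean plus 3 SD in both duplicate wells; inconclusive = duplicate wells that disagreed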;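 note: run without ouabain in cells lacking the KCC2 cotransporter; slope of fluorescence scaled to its starting value between 10 and 20 s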
* marks the source's active call; other numbers are inactive results; ? = inconclusive; . = not tested or not shown. An excerpt weighted towards active compounds, which were near 5.5% of everything screened.

SMILES | RAM network inh | WT yeast gro inh | Yeast growth inh | Yeast life ext | Cl transport mod | KCC2 secondary | KCC2 bumet counter | KCC2 sec2 | HEK293 Tl flux | KCC2 retest ouab | HEK293 Tl flux2
O=C(O)C(=O)/C(=C\c1cccc(Cl)c1)c1ccc2ccccc2n1 | 2 | 22 | . | . | 11* | 0.0062 | 0.022* | 0.033 | 0.023* | ? | 0.016*
O=S(=O)(CCCc1ccccc1)c1ncn[nH]1 | 1 | 3 | -26 | -4 | 4.7* | 0.007 | 0.0044 | 0.031 | 0.0065 | 0.017 | 0.0093
CC12CC3CC(C)(C1)CC(C(=O)NCc1ccco1)(C3)C2 | 0 | 0 | . | . | -0.027 | . | . | . | . | . | .
CSc1cnc2c(N)nc(N(C)C)nc2n1 | 1 | -2 | -9 | 0 | 0.47 | . | . | . | . | . | .
O=C(Nc1nnc(-c2ccc(F)cc2)o1)c1cccc([N+](=O)[O-])c1 | 1 | 76* | . | . | 48* | 0.033* | 0.09* | 0.044* | ? | 0.072* | 0.023*
CN(NS(=O)(=O)c1ccccc1)c1nc2ccccc2nc1C(F)(F)F | 1 | -7 | -5 | 2 | 1.5 | . | . | . | . | . | .
Cc1ccc(Nc2c([N+](=O)[O-])c(=O)oc3ccccc23)cc1C | 3 | 8 | . | . | -2.8* | 0.018 | 0.0042 | 0.03 | ? | 0.014 | 0.009
Cc1ccccc1OCCCc1c(C)n[nH]c1C | 3 | . | . | . | -0.38 | . | . | . | . | . | .
O=C1CC(O)(C(F)(F)F)Oc2c1ccc1ccccc21 (stereo not drawn) | 0 | 9 | -12 | 7 | 46* | 0.0088 | 0.077* | 0.065* | 0.059* | 0.067* | 0.061*
Cc1ccc(SCC(=O)OCn2nnc3ccccc3c2=O)cc1C | 0 | 24 | -8 | 8 | 0.19 | . | . | . | . | . | .
CCn1c(CNC(=O)COc2ccc(C(C)C)cc2)nnc1SCC(=O)Nc1cc(F)ccc1C | 3 | -22 | -5 | -15 | . | 0.0081 | 0.0064 | 0.035 | ? | 0.017* | 0.012
CCc1cccc(NC(=O)CS(=O)Cc2nc(-c3ccc(C)cc3)oc2C)c1 (stereo not drawn) | 3 | 35 | -20 | -6 | -0.22 | . | . | . | . | . | .
Cc1ccsc1/C=N/NS(=O)(=O)c1ccc([N+](=O)[O-])cc1 | 2 | 3 | -27 | 15 | 1.5 | . | . | . | . | . | .
O=c1oc2ccccc2c(Nc2ccc(F)cc2)c1[N+](=O)[O-] | 1 | 7 | . | . | -3.4* | 0.0058 | 0.0046 | 0.029 | 0.0063* | 0.017 | ?
CCn1c(=O)cc(OCC(=O)N2CCN(c3cccc(C(F)(F)F)c3)CC2)c2ccccc21 | 3 | 0 | -23 | -19 | -1.7 | 0.0079 | 0.0058 | 0.028 | 0.0065 | ? | 0.01
CCOC(=O)C1(Cc2ccc(Cl)cc2)CCN(C(=O)c2ccoc2)CC1 | -1 | 14 | . | . | . | . | . | . | . | . | .
O=C(O)c1cc(S(=O)(=O)NCc2ccco2)c(Cl)cc1Cl | 0 | 10 | -27 | -2 | 0.57 | . | . | . | . | . | .
CC(=O)c1cccc(NC(=O)C(C)N(C)CC(=O)Nc2ccc(Cl)cc2)c1 (stereo not drawn) | . | . | . | . | -1.8 | . | . | . | . | . | .
CCOC(=O)c1c(NC(=O)COc2cccc3c2CCN(CC)C3=O)sc2c1CCC2 | 5 | -14 | -37 | 2 | -1.8 | . | . | . | . | . | .
O=C(O)CCNc1cc2ccccc2cc1C(=O)O | 0 | 12 | -26 | -7 | 5.6* | 0.0063 | 0.0048 | 0.031 | 0.0075 | 0.02 | 0.011
CC(C)CC(c1nnnn1C1CCCC1)N1CCC(C(N)=O)CC1 (stereo not drawn) | 2 | 5 | . | . | 2.7* | 0.006 | 0.0044 | 0.028 | 0.0079 | 0.019 | 0.0095
O=C1NC2(CCCCC2)Cc2ccccc21 | 2 | 15 | -45 | -3 | . | . | . | . | . | . | .
CC(C)Cn1c(/C=C/c2ccco2)nc2ccccc21 | 0 | 30 | -33 | -8 | -0.51 | . | . | . | . | . | .
Cc1nn(-c2cc(N3CCCCC3)ccc2N)c(=O)c2ccccc12 | -1 | 1 | -18 | . | 0.91 | . | . | . | . | . | .
COc1ccc(-c2nc(N3CCCCCC3)sc2C(=O)c2ccccc2)cc1 | 7 | 10 | -50 | 1 | 0.84 | . | . | . | . | . | .
SMILES | RAM network inh | WT yeast gro inh | Yeast growth inh | Yeast life ext | Cl transport mod | KCC2 secondary | KCC2 bumet counter | KCC2 sec2 | HEK293 Tl flux | KCC2 retest ouab | HEK293 Tl flux2
O=C(Cc1ccccc1)Nc1cccc(-c2nnc(-c3ccco3)o2)c1 | 1 | 9 | 0 | -19 | -1.9 | 0.0052 | 0.0045 | 0.03 | 0.0068 | ? | 0.01
CCOc1cc(C2C(C(=O)N3CCCCC3)=C(C)NC3=C2C(=O)CCC3)cc(Br)c1O (stereo not drawn) | 1 | -1 | -1 | -1 | 0.58 | . | . | . | . | . | .
O=C1/C(=C/c2cccs2)SC(=S)N1NS(=O)(=O)c1ccccc1 | . | . | . | . | 8.8* | 0.014* | 0.029* | 0.036 | 0.016* | 0.026 | 0.014*
Cc1nc(N2CCOCC2)nc(OCCN2CCOCC2)c1[N+](=O)[O-] | 1 | 6 | -42 | -3 | 0.66 | . | . | . | . | . | .
CCNC(=S)N=Nc1c(O)n(Cc2ccc(Cl)cc2)c2ccccc12 | 5 | -37 | -50 | 3 | 14* | 0.012* | 0.071* | 0.03 | 0.03* | 0.041* | 0.011*
NN/C(=C\[N+](=O)[O-])Nc1ccc(Cl)cc1 | 0 | 56 | . | . | 6.7* | 0.011 | 0.023* | 0.032 | 0.01* | 0.021 | 0.01
COc1cc(/C=N/NC(=O)c2c(C)nnn2-c2nonc2N)ccc1O | 0 | -2 | . | . | 4.7* | 0.0096 | 0.0048 | 0.031 | 0.0087 | 0.019 | 0.011
CC(/C=C/c1ccccc1F)=N\NC(=O)c1ccccc1 | 4 | 21 | . | . | 0.85 | . | . | . | . | . | .
CCOC(=O)CSC1=C(C#N)C(c2ccc(F)cc2)C(C(C)=O)=C(C)N1 (stereo not drawn) | 3 | -1 | -28 | 1 | -1.2 | . | . | . | . | . | .
Cc1ccc(O)c(C(=O)CC(=O)c2ccccc2Cl)c1 | 1 | 55 | . | . | . | ? | 0.064* | 0.03 | 0.038* | 0.055* | 0.012*
O=C1CNC(=O)/C(=C/c2cccs2)N1 | 0 | 11 | . | . | . | . | . | . | . | . | .
CC(C)(C)C(=O)NC(=S)NNC(=O)C(c1ccccc1)c1ccccc1 | 6 | -41 | . | . | 5.8* | 0.011 | 0.023* | 0.041 | ? | 0.03* | 0.013
